Experiment: HPLC stability determination of final drug product
Assay type: physicochemical
Conditions: ambient temperature, shielded container
Procedure, shortened: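 Final product was formulated at 44–463 MBq/mL in USP ethanol (1 mL)/0.5 mg ascorbic acid in 0.9 % sodium chloride, sterile filtered and sealed in a glass vial. It was held at ambient temperature in a shielded container and checked by HPLC after end-of-synthesis. Release QC covered HPLC radiochemical purity (≥90 %), pH 4.5–7.5, endotoxin, GC residual solvents, sterility and filter integrity.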

- expiration time after end-of-synthesis (EOS): 4 h
SMILES: COC(=O)[C@@H](N)CC(=O)Nc1ccc2c(c1)Cc1cc([18F])ccc1-2 [[^18F]RP-115, methyl N^4-(7-[^18F]fluoro-9H-fluoren-2-yl)asparaginate]

From publication PMC13170702 (Nuclear medicine and biology, 2025)
